Here are results for 29 compounds from ChEMBL document CHEMBL1122431, “Carbocyclic analogues of 5-substituted uracil nucleosides: synthesis and antiviral activity” (1983).

What all share (type): functional
The subject of experiment [1] is Human alphaherpesvirus 1. The experiment in a line: Antiviral activity against herpes simplex virus(1) strain 377. A digest of the protocol:
(§1)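 Inhibition of virus-induced cytopathogenic effect (CPE) in primary rabbit kidney cell cultures challenged with HSV-1 strain 377 or HSV-2 strain MS. HSV-2 testing followed the same procedure. Activity was scored as a virus rating (VR).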

Experiment [2] has as its system Human alphaherpesvirus 2. The experiment in a line: Antiviral activity against herpes simplex virus(2) strain MS expressed as virus rating. In short, it runs like this: as §1
Experiment [3] deals with Human alphaherpesvirus 2. The experiment in a line: Minimum inhibitory concentration (MIC50) in Herpes simplex virus type-2(HSV-2) using MS strain. In short, it runs like this:
(§2)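 Inhibition of virus-induced CPE in primary rabbit kidney cell cultures infected with HSV-1 strain 377 or HSV-2 strain MS. Potency was taken as the minimum inhibitory concentration (MIC50), in μg/mL, alongside the virus rating.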

Experiment [4] has as its system Human alphaherpesvirus 1. The experiment in a line: Minimum inhibitory concentration (MIC50) in Herpes simplex virus type-1(HSV-1) using 377 strain. In short, it runs like this: as §2
Experiment [5] has as its system Human alphaherpesvirus 1. The experiment in a line: Antiviral activity against herpes simplex virus(1) strain 377, expressed as virus rating. In short, it runs like this: as §1
Experiment [6] relates to Human alphaherpesvirus 1. The experiment in a line: Minimum inhibitory concentration (MIC50) in Herpes simplex virus type-1 (HSV-1) using 377 strain. In short, it runs like this:
as §2

The subject of experiment [7] is Human alphaherpesvirus 2. The experiment in a line: Minimum inhibitory concentration (MIC50) in Herpes simplex virus type-2 (HSV-2) using MS strain. A digest of the protocol: as §2
Experiment [8] concerns Human alphaherpesvirus 1. The experiment in a line: Minimum inhibitory concentration (MIC50) in Herpes simplex virus type-1 (HSV-1) using 377 strain. Experiment 2. A digest of the protocol:
as §2

Experiment [9] deals with Human alphaherpesvirus 1. The experiment in a line: Antiviral activity against herpes simplex virus(1) strain 377, expressed as virus rating. Experiment 1. A digest of the protocol: as §1
The subject of experiment [10] is Human alphaherpesvirus 1. The experiment in a line: Antiviral activity against herpes simplex virus(1) strain 377, expressed as virus rating. Experiment 2. In short, it runs like this:
as §1

Experiment [11] deals with Human alphaherpesvirus 1. The experiment in a line: Minimum inhibitory concentration (MIC50) in Herpes simplex virus type-1 (HSV-1) using 377 strain. Experiment 1. In short, it runs like this: as §2
The test system of experiment [12] is Human alphaherpesvirus 2. The experiment in a line: Antiviral activity against herpes simplex virus(2) strain MS expressed as virus rating. A digest of the protocol:
as §1

Experiment [13] has as its system Human alphaherpesvirus 1. The experiment in a line: Minimum inhibitory concentration (MIC50) in Herpes simplex virus type-1 (HSV-1) using 377 strain. Experiment 3. A digest of the protocol: as §2
The subject of experiment [14] is Human alphaherpesvirus 1. The experiment in a line: Antiviral activity against herpes simplex virus(1) strain 377, expressed as virus rating. Experiment 3. A digest of the protocol: as §1
In experiment [15] the test system is Human alphaherpesvirus 1. The experiment in a line: Minimum inhibitory concentration (MIC50) in Herpes simplex virus type-1 (HSV-1) using 377 strain. Experiment 2. A digest of the protocol:
as §2

The subject of experiment [16] is Human alphaherpesvirus 2. The experiment in a line: Antiviral activity against herpes simplex virus(2) strain MS expressed as virus rating. Experiment 1. In short, it runs like this: as §1
Experiment [17] concerns Human alphaherpesvirus 2. The experiment in a line: Antiviral activity against herpes simplex virus(2) strain MS expressed as virus rating. Experiment 2. In short, it runs like this: as §1
Experiment [18] concerns Human alphaherpesvirus 1. The experiment in a line: Antiviral activity against herpes simplex virus(1) strain 377, expressed as virus rating. Experiment 4. In short, it runs like this:
as §1

The subject of experiment [19] is Human alphaherpesvirus 2. The experiment in a line: Minimum inhibitory concentration (MIC50) in Herpes simplex virus type-2 (HSV-2) using MS strain. Experiment 1. A digest of the protocol:
as §2

For experiment [20], the system named is Human alphaherpesvirus 2. The experiment in a line: Minimum inhibitory concentration (MIC50) in Herpes simplex virus type-2 (HSV-2) using MS strain. Experiment 2. In short, it runs like this:
as §2

The test system of experiment [21] is Human alphaherpesvirus 1. The experiment in a line: Minimum inhibitory concentration (MIC50) in Herpes simplex virus type-1 (HSV-1) using 377 strain. Experiment 4. In short, it runs like this:
as §2

Experiment [22] has as its system Human alphaherpesvirus 1. The experiment in a line: Minimum inhibitory concentration (MIC50) in Herpes simplex virus type-1 (HSV-1) using 377 strain at 0.9 virus rating. Experiment 2. A digest of the protocol:
as §2

In brackets after ≈: the same amount, converted by molar mass.

In the experiment on Human alphaherpesvirus 1 [1], `O=c1ccn(C2CC(CO)CC2O)c(=O)[nH]1` (stereo not given) came in with a Virus rating of 0.
Still for that read-out and setting: to `Cc1cn(C2CC(CO)C(O)C2O)c(=O)[nH]c1=O` (stereo not given) belongs 0.
On to `O=c1[nH]c(=O)n(C2CC(O)C(CO)C2)cc1Br` (stereo not given), for which the values for the Virus rating in the experiment with Human alphaherpesvirus 2 [2] and with Human alphaherpesvirus 1 [1] were 1.5 and 6.2, respectively. Moreover, the MIC50 came to 32 µg/mL (≈ 105 µM) in the experiment with Human alphaherpesvirus 2 [3] and 0.3 µg/mL (≈ 0.983 µM) in the experiment on Human alphaherpesvirus 1 [4].
As for `Nc1cn(C2CC(O)C(CO)C2)c(=O)[nH]c1=O` (stereo not given), the Virus rating in the experiment on Human alphaherpesvirus 1 [5] amounted to 0.1.
Turning to `Nc1cn(C2CC(CO)C(O)C2O)c(=O)[nH]c1=O` (stereo not given), the Virus rating with Human alphaherpesvirus 1 [1] is given as 0.
`Cc1cn([C@@H]2C[C@H](CO)[C@@H](O)C2)c(=O)[nH]c1=O`: the Virus rating in the experiment on Human alphaherpesvirus 2 [2] worked out at 3.2; in the experiment on Human alphaherpesvirus 1 [1], 5.4. Besides, the MIC50 in the experiment on Human alphaherpesvirus 1 [6] was determined as 0.8 µg/mL (≈ 3.33 µM); in the experiment with Human alphaherpesvirus 2 [7], 7 µg/mL (≈ 29.1 µM).
Consider `CC(=O)OCC1CC(n2cc(I)c(=O)[nH]c2=O)CC1OC(C)=O` (stereo not given), for which the results for the MIC50 in the experiment on Human alphaherpesvirus 1 [8] and against Human alphaherpesvirus 1 [11] were 25 µg/mL (≈ 57.3 µM) and 10 µg/mL (≈ 22.9 µM), respectively. Also, the Virus rating in the experiment on Human alphaherpesvirus 1 [9] was 2.4; in the experiment on Human alphaherpesvirus 1 [10], 1.6.
Consider `CNc1cn(C2CC(O)C(CO)C2)c(=O)[nH]c1=O` (stereo not given), for which the Virus rating was 1.2 with Human alphaherpesvirus 2 [12], 4.2 with Human alphaherpesvirus 1 [9], 3.9 in the experiment with Human alphaherpesvirus 1 [10] and 4.5 with Human alphaherpesvirus 1 [14]. Further, the MIC50 with Human alphaherpesvirus 1 [13] amounted to 25 µg/mL (≈ 97.9 µM); in the experiment on Human alphaherpesvirus 1 [11], 10 µg/mL (≈ 39.2 µM); against Human alphaherpesvirus 1 [15], 15 µg/mL (≈ 58.8 µM); in the experiment on Human alphaherpesvirus 2 [7] it was 229 µg/mL (≈ 897 µM).
In the case of `O=c1[nH]c(=O)n([C@H]2C[C@H](O)[C@@H](CO)O2)cc1F` [FLOXURIDINE], the Virus rating in the experiment on Human alphaherpesvirus 2 [2] and in the experiment on Human alphaherpesvirus 1 [1] was 0 throughout.
`Nc1ncnc2c1ncn2[C@@H]1O[C@H](CO)[C@@H](O)[C@@H]1O` [VIDARABINE]: the Virus rating worked out at 2.3 in the experiment with Human alphaherpesvirus 2 [2] and 2.7 in the experiment on Human alphaherpesvirus 1 [5]. Besides, the values for the MIC50 in the experiment with Human alphaherpesvirus 1 [6] and in the experiment on Human alphaherpesvirus 2 [7] were 9.8 µg/mL (≈ 36.7 µM) and 20.1 µg/mL (≈ 75.2 µM), respectively.
Compound `O=c1[nH]c(=O)n(C2CC(CO)CC2O)cc1F` (stereo not given) gave a Virus rating in the experiment on Human alphaherpesvirus 1 [1] of 0.
On to `CN(C)c1cn(C2CC(O)C(CO)C2)c(=O)[nH]c1=O` (stereo not given), for which, in the experiment with Human alphaherpesvirus 1 [1], the Virus rating is listed as 0.
Take `O=c1ccn(C2CC(O)C(CO)C2)c(=O)[nH]1` (stereo not given): in the experiment with Human alphaherpesvirus 1 [5], the Virus rating amounted to 0.
As for `O=c1[nH]c(=O)n(C2CC(CO)C(O)C2O)cc1CO` (stereo not given), the Virus rating turned out to be 0 in the experiment on Human alphaherpesvirus 2 [2] and 0.3 in the experiment with Human alphaherpesvirus 1 [5].
`CNc1cn(C2CC(CO)CC2O)c(=O)[nH]c1=O` (stereo not given) came in with a Virus rating in the experiment with Human alphaherpesvirus 1 [1] of 0.
`CC(=O)OCC1CC(OC(C)=O)C(n2cc(Br)c(=O)[nH]c2=O)C1` (stereo not given): in the experiment on Human alphaherpesvirus 1 [5], the Virus rating is given as 0.
As for `O=c1[nH]c(=O)n([C@@H]2C[C@H](CO)[C@@H](O)C2)cc1I`, the Virus rating is given as 2.9 in the experiment with Human alphaherpesvirus 2 [16]; 3.4 in the experiment on Human alphaherpesvirus 2 [17]; 6.5 in the experiment on Human alphaherpesvirus 1 [9]; 7.1 with Human alphaherpesvirus 1 [10]; 7.9 in the experiment on Human alphaherpesvirus 1 [14]; 7.4 with Human alphaherpesvirus 1 [18]. The MIC50 against Human alphaherpesvirus 1 [13] was 0.1 µg/mL (≈ 0.284 µM); against Human alphaherpesvirus 1 [11], 0.4 µg/mL (≈ 1.14 µM); against Human alphaherpesvirus 1 [15], 0.3 µg/mL (≈ 0.852 µM); in the experiment with Human alphaherpesvirus 2 [19] it was 32 µg/mL (≈ 90.9 µM); against Human alphaherpesvirus 2 [20] it was 20 µg/mL (≈ 56.8 µM); in the experiment with Human alphaherpesvirus 1 [21], 0.4 µg/mL (≈ 1.14 µM).
`O=c1[nH]c(=O)n(C2CC(CO)C(O)C2O)cc1F` (stereo not given) yielded a Virus rating in the experiment on Human alphaherpesvirus 1 [1] of 0.
As for `Nc1cn(C2CC(CO)CC2O)c(=O)[nH]c1=O` (stereo not given), the Virus rating with Human alphaherpesvirus 1 [1] is on record as 0.
On to `CCCCNc1cn(C2CC(O)C(CO)C2)c(=O)[nH]c1=O` (stereo not given), for which the figures for the Virus rating with Human alphaherpesvirus 2 [12] and in the experiment on Human alphaherpesvirus 1 [1] were 0.7 and 2, respectively. The MIC50 was 290 µg/mL (≈ 975 µM) against Human alphaherpesvirus 1 [6] and 1000 µg/mL (≈ 3360 µM) against Human alphaherpesvirus 2 [7].
In turn, `CNc1cn(C2CC(CO)C(O)C2O)c(=O)[nH]c1=O` (stereo not given) returned a Virus rating in the experiment with Human alphaherpesvirus 1 [1] of 0.
As for `O=c1[nH]c(=O)n([C@H]2C[C@H](O)[C@@H](CO)O2)cc1I` [IDOXURIDINE], the Virus rating in the experiment on Human alphaherpesvirus 2 [2] is listed as 5; in the experiment with Human alphaherpesvirus 1 [5], 7.4. The MIC50 is 0.3 µg/mL (≈ 0.847 µM) in the experiment with Human alphaherpesvirus 1 [6] and 1 µg/mL (≈ 2.82 µM) in the experiment with Human alphaherpesvirus 2 [7].
For `O=c1ccn(C2CC(CO)C(O)C2O)c(=O)[nH]1` (stereo not given), the Virus rating in the experiment with Human alphaherpesvirus 1 [1] is 0.
Same read-out and setting: to `O=c1[nH]c(=O)n(C2CC(CO)CC2O)cc1Br` (stereo not given) belongs 0.
As for `CC(=O)OCC1CC(n2cc(Br)c(=O)[nH]c2=O)CC1OC(C)=O` (stereo not given), the Virus rating is on record as 1.3 with Human alphaherpesvirus 1 [9] and 0.9 with Human alphaherpesvirus 1 [10]. For the same compound, the values for the MIC50 in the experiment with Human alphaherpesvirus 1 [22] and against Human alphaherpesvirus 1 [11] were 100 µg/mL (≈ 257 µM) and 92 µg/mL (≈ 236 µM), respectively.
In the experiment on Human alphaherpesvirus 1 [1], `O=c1[nH]c(=O)n(C2CC(CO)C(O)C2O)cc1I` (stereo not given) returned a Virus rating of 0.
The same measure, in the same setting: under `Cc1cn(C2CC(CO)CC2O)c(=O)[nH]c1=O` (stereo not given) stands 0.4; under `O=c1[nH]c(=O)n(C2CC(CO)C(O)C2O)cc1Br` (stereo not given), 0; under `O=c1[nH]c(=O)n(C2CC(CO)CC2O)cc1I` (stereo not given), 0.
